Key:
[1] = DPPH free radical scavenging assay; settings: at a concentration of 1000 μg mL^−1
Method in brief: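 DPPH 0.1 mM in ethanol, 1 mL, added to 3 mL of test compound solution in ethanol at 1000 μg mL−1. The mixture was shaken vigorously, left 30 min at room temperature, and absorbance read at 517 nm. Ascorbic acid served as reference, run in triplicate. % scavenging = (A0 − A1)/A0 × 100, where A0 is control-reaction absorbance and A1 is absorbance with sample.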

human recombinant COX-2 = biological target: T1, human recombinant COX-2 (Homo sapiens, UniProt P35354); test: COX-2 inhibitor screening assay kit; type: biochemical; settings: for IC50 COX-1/COX-2 (in vitro COX-2 selectivity index): IC50 of COX-1/COX-2
T1 sequence (P35354 18-604): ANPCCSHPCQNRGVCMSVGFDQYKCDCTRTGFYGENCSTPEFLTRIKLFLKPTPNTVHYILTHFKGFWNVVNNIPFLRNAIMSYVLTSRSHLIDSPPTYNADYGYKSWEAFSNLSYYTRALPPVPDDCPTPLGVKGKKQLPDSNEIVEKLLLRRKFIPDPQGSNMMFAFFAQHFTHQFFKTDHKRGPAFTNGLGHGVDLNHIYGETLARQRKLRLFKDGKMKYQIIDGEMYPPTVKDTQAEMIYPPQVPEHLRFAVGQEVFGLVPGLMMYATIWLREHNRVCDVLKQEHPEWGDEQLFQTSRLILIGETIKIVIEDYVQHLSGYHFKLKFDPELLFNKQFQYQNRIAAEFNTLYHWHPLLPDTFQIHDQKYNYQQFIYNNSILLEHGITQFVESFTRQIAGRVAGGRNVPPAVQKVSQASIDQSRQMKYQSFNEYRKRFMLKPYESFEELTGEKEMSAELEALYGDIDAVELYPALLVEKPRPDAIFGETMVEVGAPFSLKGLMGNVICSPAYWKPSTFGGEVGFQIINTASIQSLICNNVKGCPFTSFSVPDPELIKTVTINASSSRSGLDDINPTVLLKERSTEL

ovine COX-1 = biological target: T2, ovine COX-1 (Ovis aries, UniProt P05979); test: COX-1 inhibitor screening assay kit; type: biochemical
T2 sequence (P05979 25-600): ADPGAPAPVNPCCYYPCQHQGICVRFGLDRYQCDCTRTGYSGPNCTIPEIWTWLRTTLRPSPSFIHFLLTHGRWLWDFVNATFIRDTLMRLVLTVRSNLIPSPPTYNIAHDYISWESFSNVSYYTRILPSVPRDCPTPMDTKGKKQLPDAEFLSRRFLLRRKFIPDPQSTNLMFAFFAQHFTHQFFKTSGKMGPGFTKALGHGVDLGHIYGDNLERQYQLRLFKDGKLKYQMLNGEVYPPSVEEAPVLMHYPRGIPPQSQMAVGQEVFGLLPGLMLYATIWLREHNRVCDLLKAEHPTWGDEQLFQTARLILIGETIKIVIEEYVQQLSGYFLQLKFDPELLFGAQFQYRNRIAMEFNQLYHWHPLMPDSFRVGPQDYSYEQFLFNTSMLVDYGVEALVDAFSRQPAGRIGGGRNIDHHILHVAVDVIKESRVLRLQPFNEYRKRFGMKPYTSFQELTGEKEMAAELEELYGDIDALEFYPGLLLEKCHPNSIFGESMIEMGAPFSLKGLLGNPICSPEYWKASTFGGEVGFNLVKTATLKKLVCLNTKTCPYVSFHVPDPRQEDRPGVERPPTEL

| IC50 (human recombinant COX-2) [µM] | IC50 COX-1/COX-2 (in vitro COX-2 selectivity index) (human recombinant COX-2) [µM] | IC50 (ovine COX-1) [µM] | SMILES | DPPH scavenging% [1] [%] | DPPH scavenging% ([1]; listed as Comp. 4) [%] | DPPH scavenging% ([1]; listed as Comp. 11) [%] |
| --- | --- | --- | --- | --- | --- | --- |
| 0.06 | 175.00 | 10.5 | O=C1NC2(CCCCC2)c2nc3c(c(-c4ccccc4)c21)CCCC3 [Compound 11, 9′-Phenyl-5′,6′,7′,8′-tetrahydrospiro[cyclohexane-1,3′-pyrrolo[3,4-b]quinolin]-1′(2′H)-one] |  |  | 86.1 |
| 0.08 | 75.00 | 6 | O=C1NC2(CCCCC2)c2[nH]c(=S)nc(-c3ccccc3)c21 [Compound 14, 4′-Phenyl-2′-thioxo-1′,2′-dihydrospiro[cyclohexane-1,7′-pyrrolo[3,4-d]pyrimidin]-5′(6′H)-one] | 66.5 |  |  |
| 0.099 | 80.81 | 8 | Cc1cc(-c2ccccc2)c2c(n1)C1(CCCCC1)NC2=O [Compound 17, 2′-Methyl-4′-phenylspiro[cyclohexane-1,7′-pyrrolo[3,4-b]pyridin]-5′(6′H)-one] |  |  |  |

More lines, now with the values behind:

| SMILES | IC50 (human recombinant COX-2) [µM] | IC50 COX-1/COX-2 (in vitro COX-2 selectivity index) (human recombinant COX-2) [µM] | IC50 (ovine COX-1) [µM] | DPPH scavenging% [1] [%] | DPPH scavenging% ([1]; listed as Comp. 4) [%] | DPPH scavenging% ([1]; listed as Comp. 11) [%] |
| --- | --- | --- | --- | --- | --- | --- |
| O=C1O[C@H]([C@@H](O)CO)C(O)=C1O [Ascorbic acid, ascorbic acid, reference compound] |  |  |  | 97 |  |  |
| NC1=NC(=S)NC12CCCCC2 [Compound 4, 4-Amino-1,3-diazaspiro[4.5]dec-3-ene-2-thione] | 0.135 | 55.56 | 7.5 |  | 61.1 |  |
| O=C1CCC(=O)C2(CCCCC2)N1 [Compound 6, 1-Azaspiro[5.5]undecane-2,5-dione] | 0.089 | 129.21 | 11.5 | 74.4 |  |  |
